Data set [1] in a line: The time reach to maximum Peak plasma concentration was measured in dogs after oral administration of 1 mg/kg dose. Type of data set: ADME, organism-based, Canis lupus familiaris. Further details: dose 1 mg/kg, route oral. The note with it: dog.
The nature of data set [2]: Oral bioavailability in rat (dose 1 mg/kg). The following applies: in vivo. Type of data set: ADME, organism-based. The method, boiled down: (§1)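 Rats were given a single 1 mg/kg oral dose, as a 0.25% methylcellulose suspension or as a solution in EtOH/PG (20:80). Animals were sacrificed at 30 min and 1, 2, 4, 8 and 16 h, with blood collected into EDTA. Plasma was separated by centrifugation and extracted liquid–liquid. Analysis was by LC/MS/MS. Each value is a single determination or the average of two.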

A short description of data set [3]: The Peak plasma concentration was measured in rats after oral administration of 1 mg/kg dose. The class given is ADME, organism-based. The arrangement: dose 1 mg/kg, route oral. The note with it: rat. The gist of the method:
as §1

A short description of data set [4]: The clearance was measured in dogs after intravenous administration of 1 mg/kg dose. Type of data set: ADME, organism-based, Canis lupus familiaris. Further details: dose 1 mg/kg, route intravenous. The note with it: dog, in vivo. The method, boiled down:
(§2)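 Dogs (n = 4–6) received 1 mg/kg iv in an ethanol/PEG-based cosolvent vehicle. Plasma was extracted liquid–liquid and quantified by LC/MS/MS. Clearance, steady-state volume and elimination half-life were derived from the concentration–time curves.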

A short description of data set [5]: The Elimination half-life was measured in dogs after intravenous administration of 1 mg/kg dose. Type of data set: ADME, organism-based, Canis lupus familiaris. The arrangement: dose 1 mg/kg, route intravenous. The following applies: dog, in vivo. The gist of the method:
as §2

A short description of data set [6]: Oral bioavailability in dog (dose 1 mg/kg). Type of data set: ADME, organism-based, Canis lupus familiaris. The following applies: in vivo.
The test system of a further data set is Canis familiaris. Briefly: The Plasma area under the compound concentration -time curve was measured in dogs after oral administration of 1 mg/kg dose. The class given is ADME, organism-based, Canis lupus familiaris. The arrangement: dose 1 mg/kg, route oral. The following applies: dog, in vivo.
A short description of data set [7]: The volume of distribution at steady state was measured in dogs after intravenous administration of 1 mg/kg dose. Further details: dose 1 mg/kg, route intravenous. The class given is ADME, organism-based, Canis lupus familiaris. The following applies: dog, in vivo, read-out: Vss. The gist of the method:
as §2

Data set [8] in a line: The Peak plasma concentration was measured in dogs after oral administration of 1 mg/kg dose. The arrangement: dose 1 mg/kg, route oral. The note with it: dog. Type of data set: ADME, organism-based, Canis lupus familiaris.
The subject of a further data set is Rattus norvegicus. Briefly: The Plasma area under the compound concentration -time curve was measured in rats after oral administration of 1 mg/kg dose. The class given is ADME, organism-based. Further details: dose 1 mg/kg, route oral. The following applies: in vivo. The gist of the method: as §1
A short description of data set [9]: The Brain concentration compared to plasma concentration in rats at steady state after intravenous infusion. The following applies: rat, brain and plasma, read-out: B/P.
For data set [10], the target named is T1, Corticotropin-releasing factor receptor 1 (Homo sapiens, UniProt P34998).
T1 sequence (P34998 whole entry): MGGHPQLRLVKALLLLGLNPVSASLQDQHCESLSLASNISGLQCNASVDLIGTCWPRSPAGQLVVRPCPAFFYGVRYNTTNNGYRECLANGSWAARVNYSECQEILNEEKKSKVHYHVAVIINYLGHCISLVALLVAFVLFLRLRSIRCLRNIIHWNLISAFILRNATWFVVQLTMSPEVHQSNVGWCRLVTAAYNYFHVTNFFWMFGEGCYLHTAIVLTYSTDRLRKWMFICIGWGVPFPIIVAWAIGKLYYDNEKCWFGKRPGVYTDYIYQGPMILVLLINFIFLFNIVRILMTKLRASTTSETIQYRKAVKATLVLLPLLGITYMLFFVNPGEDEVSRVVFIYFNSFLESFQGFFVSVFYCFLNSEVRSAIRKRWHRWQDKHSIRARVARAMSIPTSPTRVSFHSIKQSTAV
The data set is described as follows: Binding affinity to recombinant human Corticotropin releasing factor receptor 1 (hCRF1) expressed in 293EBNA cells. The class given is cell-based.

The values below come from ChEMBL document CHEMBL1132598, “Synthesis, corticotropin-releasing factor receptor binding affinity, and pharmacokinetic properties of triazolo-, imidazo-, and pyrrolopyrimidines and -pyridines” (J Med Chem, 1999).

pKi: −log10 of the molar value.

What is called Tmax is the time from dosing to the highest level. The term bioavailability denotes dose-corrected exposure relative to a reference, in per cent. Read a high bioavailability as good availability. A word on the Cmax: it is the maximum level reached in the sampled fluid or tissue. Usually clearance stands for the volume of plasma or blood freed of the substance per unit of time. Higher therefore signals efficient removal. As a reminder, the half-life is how long it takes for the measured level to halve. Low readings indicate rapid decline, high ones slow decline. A word on the pKi: it is the negative decadic logarithm of the Ki, by convention in mol/L.

As for `COCCN(CCOC)c1nc(C)nc2c1nnn2-c1ccc(C(C)C)cc1Br`, the Tmax in [1] came out at 0.67 h. In data set [2], this compound showed a bioavailability of 17%. Besides, the Cmax in data set [3] turned out to be 30 nM; in [8], 308 nM. This compound also had a clearance in data set [4] of 7.97 mL/min/kg. For the same compound, in data set [5], the half-life is 33.2 h. Moreover, the F in [6] turned out to be 30.7%. The figures for the AUC T with Canis familiaris and in the data set on Rattus norvegicus were 0.914 µM·h and 0.098 µM·h, respectively. Besides, in [7], the Vd amounted to 15.6 L/kg. Besides, in data set [9], the Kp is 0.6.

For the compound `COCCN(Cc1ccccc1)c1nc(C)nc2c1nnn2-c1ccc(C(C)C)cc1Br`, the Tmax in data set [1] is 0.8 h. Moreover, the bioavailability in data set [2] is 15.5%; in data set [6] it was 7.3%. Moreover, the values for the Cmax in data set [3] and in data set [8] were 12.5 nM and 39 nM, respectively. In data set [4], this compound showed a clearance of 8.72 mL/min/kg. The half-life in data set [5] is 46.7 h. Moreover, the AUC T with Canis familiaris was 0.366 µM·h; in the data set on Rattus norvegicus, 0.137 µM·h. The Vd in data set [7] turned out to be 24.7 L/kg. Moreover, the pKi in data set [10] was 8.30. Further, the Kp in data set [9] is 0.2.

Take `CCC(COC)Oc1nc(C)nc2c1nnn2-c1ccc(C(C)C)cc1Br` (centres undefined): in [2], the bioavailability was 6%. The Cmax in [3] stood at 5.9 nM. The compound also yielded an AUC T in the data set on Rattus norvegicus of 0.021 µM·h. Also, the pKi in data set [10] was 8.72.

In data set [2], `CCC(CCOC)Nc1nc(C)nc2c1ncn2-c1ccc(C(C)C)cc1Br` (centres undefined) gave a bioavailability of 7%. The same compound registered a Cmax in [3] of 19.9 nM. In the data set on Rattus norvegicus, the AUC T was 0.03 µM·h. The pKi in data set [10] was 8.10.

As for `CCC(COC)Nc1nc(C)nc2c1nnn2-c1c(C)cc(C)cc1C` (centres undefined), the pKi in [10] was 7.23.

Consider `CCCCN(CC)c1nc(C)nc2c1nnn2-c1ccc(C(C)C)cc1Br`, for which, in data set [1], the Tmax was determined as 1.25 h. Further, the bioavailability in data set [2] turned out to be 26.5%; in data set [6], 18.4%. Further, the Cmax in data set [3] stood at 49.2 nM; in [8] it was 141 nM. Further, the clearance in data set [4] is 9.25 mL/min/kg. The half-life in [5] was 26 h. Besides, the AUC T was determined as 0.824 µM·h in the data set on Canis familiaris and 0.471 µM·h in the data set on Rattus norvegicus. Further, the Vd in data set [7] was found to be 7.54 L/kg. Moreover, the pKi in data set [10] was 8.12.

Consider `CCC(COC)Nc1nc(C)nc2c1nnn2-c1ccc(C(C)C)cc1Br` (stereo in doubt; 4x), for which the Tmax in [1] is 0.5 h. In addition, the bioavailability in [2] amounted to 21%; in data set [6], 53.1%. Besides, the maximum concentration (Cmax) in data set [3] is 30.7 nM; in data set [8], 546 nM. The clearance in data set [4] was 7.38 mL/min/kg. Besides, the half-life in data set [5] was 19 h. Moreover, the AUC T in the data set with Canis familiaris was 3.14 µM·h; in the data set with Rattus norvegicus, 0.146 µM·h. Moreover, the Vd in [7] was 10.1 L/kg. Besides, in [10], the pKi was 8.21. Moreover, in [9], the Kp was determined as 0.6.

In the case of `CCC(COC)Nc1nc(C)nc2c1nnn2-c1ccc(C(C)C)cc1Br` (stereo in doubt; 4y), in data set [10], the pKi is 8.12.

On to `CCC(COC)Nc1nc(C)nc2c1nnn2-c1ccc(C(C)C)cc1Br` (stereo in doubt; 4z), for which, in [10], the pKi was 8.03.

For the compound `CCCCN(CC)c1nc(C)nc2c1c(C)c(C)n2-c1c(C)cc(C)cc1C` [ANTALARMIN], the pKi in data set [10] was 9.08.

On to `CCCCN(CC)c1nc(C)nc2c1c(C)cn2-c1c(C)cc(C)cc1C` [CP-154526], for which, in [10], the pKi is 8.79.
